In ChEMBL document CHEMBL1131231, “New azole antifungals. 2. Synthesis and antifungal activity of heterocyclecarboxamide derivatives of 3-amino-2-aryl-1-azolyl-2-butanol” (1998):
Values after ≈ are worked out from the molar mass of the structure shown.

Assays:
[1] = system: Mus musculus; assay: In vivo antifungal activity against murine candidosis model after peroral administration with 2.5 mg/kg at various time intervals. (percent protection for 100% mortality with untreated group); assay type: functional; conditions: route oral
Outline: (§1)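 Male mice, groups of 10, infected iv with 0.2 mL Candida albicans at (2–8) × 10⁷ cfu/mL. Oral suspension in 1% Tween + 0.2% carboxymethylcellulose in water, given 1, 4 and 24 h post-infection; vehicle controls and a fluconazole group at the same dose. Survival scored on days 1, 2, 3, 5, 7, 9, reported as % surviving on the day untreated, or fluconazole-treated, mortality reached 100%.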

[2] = The compound was tested in vitro for antifungal activity against 10 yeasts.; assay type: functional
Outline: (§2)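 Agar dilution on Kimmig's agar with 0.5% glycerol; ATCC or clinical isolates, inocula at 10⁵ cfu/mL. Drugs from 800 μg/mL stock in 50% ethanol, 2-fold serial dilutions 80 to 0.03 μg/mL in plates. Incubated 25 °C, 48 h for yeasts, 120 h for filamentous fungi. Value is geometric mean of MICs (μg/mL); >80 taken as 160, ≤0.03 as 0.03.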

[3] = system: Mus musculus; assay: In vivo antifungal activity against murine candidosis model after peroral administration with 2.5 mg/kg at various time intervals. (percent protection for 100% mortality with fluconazole-treated group.); assay type: functional; conditions: route oral; outline: as §1
[4] = The compound was tested in vitro for antifungal activity against 6 filamentous fungi.; assay type: functional; outline: as §2
[5] = system: Candida albicans; assay: In vivo antifungal activity against murine candidosis model after peroral administration with 0.5 mg/kg at various time intervals. (percent protection for 100% mortality with untreated group); assay type: functional; conditions: route oral; outline: as §1
[6] = system: Candida albicans; assay: In vivo antifungal activity against murine candidosis model after peroral administration with 0.5 mg/kg at various time intervals. (percent protection for 100% mortality with fluconazole-treated group.); assay type: functional; conditions: route oral; outline: as §1
[7] = In vivo antifungal activity against murine candidosis model after peroral administration with 1 mg/kg for 5 days.(percent protection for 100% mortality with untreated group); assay type: functional, Mus musculus; conditions: route oral
Outline: (§3)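 Second murine systemic Candida albicans model. Mice, n = 10 per group, dosed orally once daily for 5 days after infection. Animals observed for 65 days, with survival rate as read-out and vehicle controls included. Reported as % protection on the day of 100% mortality in the untreated group or in the fluconazole-treated group.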

[8] = system: Mus musculus; assay: In vivo antifungal activity against murine candidosis model after peroral administration with 1 mg/kg for 5 days.(percent protection for 100% mortality with fluconazole-treated group.); assay type: functional; conditions: route oral; outline: as §3
[9] = system: Candida albicans; assay: In vivo antifungal activity against murine candidosis model after peroral administration with 1 mg/kg at various time intervals. (percent protection for 100% mortality with fluconazole-treated group.); assay type: functional; conditions: route oral; outline: as §1
[10] = system: Candida albicans; assay: In vivo antifungal activity against murine candidosis model after peroral administration with 1 mg/kg at various time intervals. (percent protection for 100% mortality with untreated group); assay type: functional; conditions: route oral; outline: as §1
[11] = system: Mus musculus; assay: In vivo antifungal activity against murine candidosis model after peroral administration with 0.5 mg/kg for 5 days.(percent protection for 100% mortality with untreated group); assay type: functional; conditions: route oral; outline: as §3
[12] = system: Mus musculus; assay: In vivo antifungal activity against murine candidosis model after peroral administration with 0.5 mg/kg for 5 days.(percent protection for 100% mortality with fluconazole-treated group.); assay type: functional; conditions: route oral; outline: as §3

| Structure (SMILES) | Protection [1] [%] | MIC [2] [µg/mL] | Protection [3] [%] | MIC [4] [µg/mL] | Protection [5] [%] | Protection [6] [%] | Protection [7] [%] | Protection [8] [%] | Protection [9] [%] | Protection [10] [%] | Protection [11] [%] | Protection [12] [%] |
| --- | --- | --- | --- | --- | --- | --- | --- | --- | --- | --- | --- | --- |
| C[C@@H](NC(=O)c1ccc(-c2cccnc2)s1)[C@](O)(Cn1cncn1)c1ccc(F)cc1F | 60 | 1.6 (≈ 3.51 µM) | 0 | > 80 |  |  |  |  |  |  |  |  |
| CS(=O)(=O)O.Cc1nc(-c2ccc(C#N)cc2)sc1C(=O)N[C@H](C)[C@](O)(Cn1cncn1)c1ccc(F)cc1F |  | 1.2 |  | 4 | 100 | 100 | 100 | 10 |  |  |  |  |
| C[C@@H](c1ncncc1F)[C@](O)(Cn1cncn1)c1ccc(F)cc1F [VORICONAZOLE] |  | 0.6 (≈ 1.72 µM) |  | 0.5 (≈ 1.43 µM) | 0 | 0 | 20 | 0 |  |  |  |  |
| Cc1nn(C)c2ncc(C(=O)N[C@H](C)[C@](O)(Cn3cncn3)c3ccc(F)cc3F)c(Cl)c12 | 0 | 19 (≈ 39.9 µM) | 0 | > 80 |  |  |  |  |  |  |  |  |
| C[C@@H](n1cnc2cc(-c3ccc(Cl)cc3)sc2c1=O)[C@](O)(Cn1cncn1)c1ccc(F)cc1F |  | 0.2 (≈ 0.389 µM) |  | 2.2 (≈ 4.28 µM) |  |  | 100 | 100 | 100 | 100 |  |  |
| C[C@@H](n1cnc2cc(-c3ccc(C#N)cc3)sc2c1=O)[C@](O)(Cn1cncn1)c1ccc(F)cc1F |  | 0.3 (≈ 0.595 µM) |  | 13 (≈ 25.8 µM) |  |  |  |  | 100 | 100 | 100 | 40 |
| C[C@@H](c1nc(-c2ccc(C#N)cc2)cs1)[C@](O)(Cn1cncn1)c1ccc(F)cc1F [RAVUCONAZOLE] |  | 0.3 (≈ 0.686 µM) |  | 0.8 (≈ 1.83 µM) | 50 | 0 | 20 | 0 |  |  |  |  |
| Cc1cc2nnc(C(=O)N[C@H](C)[C@](O)(Cn3cncn3)c3ccc(F)cc3F)c(C)n2n1 | 0 | 10 (≈ 22.6 µM) | 0 | > 80 |  |  |  |  |  |  |  |  |
| C[C@H]([C@](O)(Cn1cncn1)c1ccc(F)cc1F)S(C)(=O)=O [GENACONAZOLE] |  | 8.7 (≈ 26.3 µM) |  | 25 (≈ 75.5 µM) | 100 | 100 | 100 | 20 |  |  |  |  |
